TRPC6 inhibitor: mouse TRPC6 channel inhibition. HEK293-TRPC6, membrane potential dye, ACh-evoked depolarization; hits give low values. Q61143. B-score at 10 µM. actives 1.1% (n = 310,000);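 active means B-score under library mean minus 3 SD, initial fluorescence not abnormally high, positive integrated signal ratio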;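 further: B-score derived from integrated fluorescence ratio over the kinetic read; more negative B-score means stronger inhibition of depolarization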
TRPC4 act: TRPC4 (mouse) channel activation | HEK293 TRPC4beta/mu-opioid, Fluo4 calcium fluorescence; hits give high values | AID 2237 | B-score at 10 µM | actives 0.49% (n = 310,000) | Q9QUQ5;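 active means B-score above 5 SD of library B-scores, and initial fluorescence ratio not above library mean plus 5 SD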;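 further: positive B-score marks a calcium rise read as TRPC4 activation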
Target sequence (Q9QUQ5 whole entry, looked up): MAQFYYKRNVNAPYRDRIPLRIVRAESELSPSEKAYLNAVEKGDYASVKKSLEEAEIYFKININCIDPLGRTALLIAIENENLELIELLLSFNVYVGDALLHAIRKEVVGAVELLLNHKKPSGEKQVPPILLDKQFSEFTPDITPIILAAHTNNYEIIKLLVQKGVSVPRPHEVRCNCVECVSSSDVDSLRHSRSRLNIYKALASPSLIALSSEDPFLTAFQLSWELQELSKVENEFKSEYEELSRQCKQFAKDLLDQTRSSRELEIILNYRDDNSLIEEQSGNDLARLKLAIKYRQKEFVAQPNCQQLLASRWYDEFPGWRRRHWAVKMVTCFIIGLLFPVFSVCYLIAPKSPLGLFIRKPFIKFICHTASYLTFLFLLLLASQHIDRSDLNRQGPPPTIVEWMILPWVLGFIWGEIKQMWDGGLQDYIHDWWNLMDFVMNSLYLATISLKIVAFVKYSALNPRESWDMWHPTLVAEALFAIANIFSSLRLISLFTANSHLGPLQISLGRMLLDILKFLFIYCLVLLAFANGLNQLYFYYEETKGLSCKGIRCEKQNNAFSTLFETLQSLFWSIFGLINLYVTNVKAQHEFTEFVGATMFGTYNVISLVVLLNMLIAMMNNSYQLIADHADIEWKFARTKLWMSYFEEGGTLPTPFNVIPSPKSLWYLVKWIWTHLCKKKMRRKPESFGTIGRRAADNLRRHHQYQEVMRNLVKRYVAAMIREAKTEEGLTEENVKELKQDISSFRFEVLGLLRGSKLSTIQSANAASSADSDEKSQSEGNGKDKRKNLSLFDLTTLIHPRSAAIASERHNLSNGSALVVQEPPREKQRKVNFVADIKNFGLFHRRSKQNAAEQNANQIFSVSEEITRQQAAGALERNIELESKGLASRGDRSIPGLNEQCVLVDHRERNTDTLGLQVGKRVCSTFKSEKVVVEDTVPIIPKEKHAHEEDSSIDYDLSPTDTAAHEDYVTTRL
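Technique: kinetic Fluo4 calcium fluorescence; Test system: TRPC4beta and mu-opioid receptor HEK293 stable cells; Measure: B-scored integrated calcium fluorescence ratio; Benchmarks: low control buffer alone, high control maximal DAMGO; Schedule: 45 min room-temperature Fluo4 loading, 110 s read.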
TRPC4 potent: allosterically enhances the mouse TRPC4 cation channel | Q9QUQ5 | HEK293 TRPC4beta/mu-opioid, DAMGO EC20, Fluo-4 Ca2+ flux; hits give high values | B-score at 10 µM | actives 0.42% (n = 310,000) | AID 2227;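 active means B-score of calcium response area above 5 SD of library B-scores, with initial fluorescence ratio within 5 SD of library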;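 further: B-score of integrated fluorescence ratio over time as area under calcium response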
TRPC6 act: mouse TRPC6 channel activation. B-score at 10 µM. AID 2550. HEK293-TRPC6 membrane potential dye fluorescence; hits give high values. Q61143. actives 0.13% (n = 310,000);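 active means B-score of the integrated fluorescence ratio above library mean plus 3 SD, and starting fluorescence ratio within library mean plus 5 SD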;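 further: higher score means more depolarization so channel activation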
TRPC4 inh: inhibitors of mouse TRPC4 channel; actives 0.39% (n = 300,000); HEK293 TRPC4beta/mu-opioid, DAMGO-evoked Fluo4 calcium flux; hits give low values; B-score at 10 µM; Q9QUQ5;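 active means B-score over 3 SD under the library average, no early fluorescence shift, positive overall ratio signal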
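Assay system: TRPC4beta/mu-opioid receptor HEK293 cell line; compound dosing: single concentration per test compound; detection: Fluo4 Ca2+ flux fluorescence; evaluation: per-well B score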
TRPC4 sel inh 2: second selectivity test of TRPC6 inhibitors: effect on mouse TRPC4 | shares compounds with TRPC6 inhibitor | HEK293 TRPC4/MOR, membrane potential dye fluorescence; channel activated by saturating DAMGO dose | inhibition, % at 10 µM | actives 42% (n = 920) | AID 2776;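 active means compounds whose fluorescence signal differed from control wells by over 3 SD, either direction, in both duplicate plates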
TRPC4 spec: selectivity of TRPC6 inhibitors: effect on mouse TRPC4; shares compounds with TRPC6 inhibitor; HEK293 TRPC4/mu-opioid, membrane potential fluorescence; activity change, negative = inhibition, % at 10 µM; actives 61% (n = 920); AID 2777;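 active means rise or fall in signal beyond 3 SD of buffer-only wells in both replicate plates, either sign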;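 further: integrated kinetic ratio of fluorescence range over baseline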
HEK293 MPD ctr 2-1: second counter-screen for TRPC6 inhibitors: parental HEK293 cells; actives 31% (n = 920); parental HEK293 membrane potential dye fluorescence; maximal acetylcholine challenge after compound addition; signal change vs control, % at 10 µM; shares compounds with TRPC6 inhibitor; AID 2779;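 active means membrane potential signal moving either way by over 3 SD of the maximum-effect control, in both duplicate plates, meaning non-specific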
HEK293 MPD ctr-1: checks TRPC6 inhibitor effects in parental HEK293 cells; shares compounds with TRPC6 inhibitor; parental HEK293 membrane potential dye fluorescence; membrane potential signal change, % at 10 µM; actives 60% (n = 920);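 active means membrane potential signal shifting up or down by more than 3 SD of buffer-only wells, on both duplicate plates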
HEK293 MPD ctr-2: checks TRPC6 modulator effects in parental HEK293 cells; membrane potential signal change, % at 10 µM; actives 51% (n = 2,400); shares compounds with TRPC6 inhibitor; membrane potential dye fluorescence;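 active means membrane potential signal moves up or down beyond 5 SD from buffer-only wells, on both duplicate plates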
HEK293 MPD ctr 2-2: second check of TRPC6 modulator effects in parental HEK293 cells. shares compounds with TRPC6 inhibitor. membrane potential dye fluorescence; after compound, maximal acetylcholine stimulation. inhibition, % at 10 µM. actives 14% (n = 2,400);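 active means membrane potential signal drops by more than 5 SD from the mean control signal, in both duplicate plates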;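 further: plate controls were acetylcholine ECmax control wells for no effect and buffer only wells for full effect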
TRPC4 ctr mod: mouse TRPC4 off-target activity of TRPC6 modulators. shares compounds with TRPC6 inhibitor. HEK293 TRPC4/mu-opioid, membrane potential fluorescence. percent change from control (negative = decrease, positive = increase), % at 10 µM. actives 69% (n = 2,400);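 active means membrane potential signal moved up or down beyond 5 SD of buffer control wells, in both duplicate plates, actives on both sides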;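 further: plate controls were assay buffer wells for no effect and DAMGO maximal-effect wells for full effect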
TRPC4 ctr inh 2: second check of whether TRPC6 modulators also affect mouse TRPC4. shares compounds with TRPC6 inhibitor. HEK293 TRPC4/mu-opioid, membrane potential dye fluorescence; stimulated with maximal-effect DAMGO. inhibition, % at 10 µM. actives 55% (n = 2,400). AID 488928;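 active means drop in membrane potential signal beyond 5 SD of the control wells in both duplicate plates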;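 further: TRPC4 counter screen for TRPC6 hits run under conditions tuned for TRPC6 not TRPC4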
TRPC6 block conf: mouse TRPC6 inhibitor confirmation. HEK293-TRPC6, membrane potential dye, ACh-evoked depolarization. shares compounds with TRPC6 inhibitor. inhibition, % at 10 µM. actives 43% (n = 3,300);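 active means fluorescence ratio falls more than 5 SD below the full-stimulation control mean, in both duplicate runs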;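 further: integrated fluorescence ratio of peak minus minimum over baseline after agonist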
TRPC6 act conf: mouse TRPC6 activator confirmation; AID 488961; shares compounds with TRPC6 inhibitor; actives 11% (n = 2,800); HEK293-TRPC6 membrane potential dye fluorescence, FDSS; activation, % at 10 µM;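 active means ratio signal rise beyond 5 SD above unstimulated control wells' mean, seen in both duplicate runs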;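 further: plate controls were buffer EC0 wells for no effect and acetylcholine ECmax response for full effect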
Numbers without * were called inactive. In the library only some 2.3% were active in any assay of this set; here they are far more common.

Results for O=Cc1cc(N=Nc2cccc(C(=O)O)c2)ccc1O ?
TRPC6 inhibitor: inactive; TRPC4 act: inactive; TRPC4 potent: inactive; TRPC6 act: inactive; TRPC4 inh: inactive

How did COc1cccc2c1cc1c(=O)n(CC(=O)N3CCC(C)CC3)nc(C)n12 do in these assays?
TRPC6 inhibitor: inactive; TRPC4 act: inactive; TRPC4 potent: inactive; TRPC6 act: inactive; TRPC4 inh: inactive

What do the screens show for `C=CCN(C(=O)CC(NC(C)=O)c1ccccc1)c1nc(-c2ccc(S(C)(=O)=O)cc2)cs1` (stereo unspecified)?
TRPC6 inhibitor: -6.5*; TRPC4 act: inactive; TRPC4 potent: inactive; TRPC6 act: inactive; TRPC4 inh: inactive; HEK293 MPD ctr-2: inactive; HEK293 MPD ctr 2-2: inactive; TRPC4 ctr mod: inactive; TRPC4 ctr inh 2: inactive; TRPC6 block conf: inactive; TRPC6 act conf: inactive

How did CC12CC3CC(C)(C1)CC(C(=O)N1CCN(C(=O)C4CCCO4)CC1)(C3)C2 (stereo unspecified) do in these assays?
TRPC6 inhibitor: inactive; TRPC4 act: inactive; TRPC4 potent: inactive; TRPC6 act: inactive; TRPC4 inh: inactive

What do the screens show for `Cc1ccc(NC(=O)C2C3C=CC4(O3)C2C(=O)N(CCCN2CCCC2)C4C(=O)NC2CCCCC2)cc1Cl` (stereo unspecified)?
TRPC6 inhibitor: inactive; TRPC4 act: inactive; TRPC4 potent: inactive; TRPC6 act: inactive; TRPC4 inh: inactive

What do the screens show for `CC(C)c1nnc(NC(=O)CCC(=O)N2CCC(Cc3ccccc3)CC2)s1`?
TRPC6 inhibitor: inactive; TRPC4 act: inactive; TRPC4 potent: inactive; TRPC6 act: inactive; TRPC4 inh: inactive

What do the screens show for `Cc1ccn2cc(-c3ccc(O)c(O)c3)nc2c1`?
TRPC6 inhibitor: -5.3*; TRPC4 act: inactive; TRPC4 potent: inactive; TRPC6 act: inactive; TRPC4 inh: inactive; HEK293 MPD ctr-2: -120%*; HEK293 MPD ctr 2-2: inactive; TRPC4 ctr mod: -23%*; TRPC4 ctr inh 2: inactive; TRPC6 block conf: inactive; TRPC6 act conf: inactive

What do the screens show for `Cc1nc(C)c(CCNC(=O)c2ccccc2)s1`?
TRPC6 inhibitor: -6*; TRPC4 act: inactive; TRPC4 potent: inactive; TRPC6 act: inactive; TRPC4 inh: inactive; HEK293 MPD ctr-2: inactive; HEK293 MPD ctr 2-2: inactive; TRPC4 ctr mod: inactive; TRPC4 ctr inh 2: inactive; TRPC6 block conf: inactive; TRPC6 act conf: inactive

Results for CCOC(=O)C1CCN(S(=O)(=O)c2c(Cl)ccc3nonc23)CC1 ?
TRPC6 inhibitor: inactive; TRPC4 act: inactive; TRPC4 potent: inactive; TRPC6 act: inactive; TRPC4 inh: inactive

How did CC1CCN(C(=O)C2CCC(C)(C(=O)O)C2(C)C)CC1 (stereo unspecified) do in these assays?
TRPC6 inhibitor: inactive; TRPC4 act: inactive; TRPC4 potent: inactive; TRPC6 act: inactive; TRPC4 inh: inactive

Results for Cc1scc2c1N(C(=O)CN1CCN(C)CC1)c1ccccc1NC2=O ?
TRPC6 inhibitor: -6.5*; TRPC4 act: inactive; TRPC4 potent: inactive; TRPC6 act: inactive; TRPC4 inh: inactive; HEK293 MPD ctr-2: inactive; HEK293 MPD ctr 2-2: 86%*; TRPC4 ctr mod: inactive; TRPC4 ctr inh 2: inactive; TRPC6 block conf: 78%*; TRPC6 act conf: inactive

How did COc1cc(CCC(=O)OCC(=O)N(CCC#N)c2ccccc2)cc(OC)c1OC do in these assays?
TRPC6 inhibitor: -5.4*; TRPC4 act: inactive; TRPC4 potent: inactive; TRPC6 act: inactive; TRPC4 inh: inactive; HEK293 MPD ctr-2: inactive; HEK293 MPD ctr 2-2: inactive; TRPC4 ctr mod: inactive; TRPC4 ctr inh 2: inactive; TRPC6 block conf: inactive; TRPC6 act conf: inactive

Results for OCCOCCn1c(-c2ccccc2)nc(=S)c2c1CCCC2 ?
TRPC6 inhibitor: -7.7*; TRPC4 act: inactive; TRPC4 potent: inactive; TRPC6 act: inactive; TRPC4 inh: inactive; HEK293 MPD ctr-2: -322%*; HEK293 MPD ctr 2-2: 86%*; TRPC4 ctr mod: -52%*; TRPC4 ctr inh 2: 53%*; TRPC6 block conf: 60%*; TRPC6 act conf: inactive

How did O=C(Nc1ccc(C(=O)N2CCCCC2)cc1)c1ccc([N+](=O)[O-])cc1 do in these assays?
TRPC6 inhibitor: inactive; TRPC4 act: inactive; TRPC4 potent: inactive; TRPC6 act: inactive; TRPC4 inh: inactive

What do the screens show for `CC(=O)c1ccccc1NC(=O)CCCNC(=O)c1ccc(Cl)cc1`?
TRPC6 inhibitor: inactive; TRPC4 act: inactive; TRPC4 potent: inactive; TRPC6 act: inactive; TRPC4 inh: inactive

Results for CCN1C(=O)[C@@H]2[C@H](C1=O)[C@@H]1C(=O)Nc3ccccc3C(=O)N1[C@@H]2c1ccc(Br)cc1 ?
TRPC6 inhibitor: inactive; TRPC4 act: inactive; TRPC4 potent: inactive; TRPC6 act: inactive; TRPC4 inh: inactive

What do the screens show for `COc1cc(S(=O)(=O)N2CCN(c3ccccc3F)CC2)ccc1Cl`?
TRPC6 inhibitor: -5*; TRPC4 act: inactive; TRPC4 potent: inactive; TRPC6 act: inactive; TRPC4 inh: inactive; HEK293 MPD ctr-2: inactive; HEK293 MPD ctr 2-2: inactive; TRPC4 ctr mod: inactive; TRPC4 ctr inh 2: inactive; TRPC6 block conf: inactive; TRPC6 act conf: inactive

High-throughput results from PubChem.
